These results are taken from ChEMBL document CHEMBL5230167, “Discovery of N-sulfonylated aminosalicylic acids as dual MCL-1/BCL-xL inhibitors” (RSC Med Chem, 2023).

In experiment [1] the target is T1, Induced myeloid leukemia cell differentiation protein Mcl-1 (Homo sapiens, UniProt Q07820). Put plainly: Inhibition of FITC-labelled BAK BH3 peptide to 6His-MBP tagged recombinant human MCL-1 (172 to 327 residues) expressed in Escherichia coli assessed as inhibition constant by fluorescence polarization competition assay. In outline: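 Fluorescence polarization competition: compounds titrated into a mixture of MCL-1 (residues 172–327) and FITC-labelled BAK BH3 peptide. Displacement of the peptide was followed by the change in polarization, and Ki was derived from the competition titration.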
T1 sequence (Q07820 whole entry, the tested form may be a part): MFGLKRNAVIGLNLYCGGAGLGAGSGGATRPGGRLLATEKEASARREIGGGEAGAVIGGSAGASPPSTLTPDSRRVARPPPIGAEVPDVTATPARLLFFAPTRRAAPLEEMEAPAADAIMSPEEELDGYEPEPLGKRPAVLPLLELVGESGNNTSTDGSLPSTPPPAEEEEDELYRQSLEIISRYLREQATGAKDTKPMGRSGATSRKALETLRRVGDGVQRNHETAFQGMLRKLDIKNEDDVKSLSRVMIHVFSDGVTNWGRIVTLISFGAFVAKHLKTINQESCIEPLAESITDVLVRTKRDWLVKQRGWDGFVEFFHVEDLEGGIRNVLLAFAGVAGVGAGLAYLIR
On the technique in general: Polarisation of emitted light reports the rotation of a fluorescent probe.

The target of another experiment is Bcl-2-like protein 1 (Homo sapiens, UniProt Q07817). Description: Binding affinity to BCL-xL (unknown origin) assessed as inhibition constant.
Chain of Bcl-2-like protein 1 (Q07817 whole entry, the tested form may be a part): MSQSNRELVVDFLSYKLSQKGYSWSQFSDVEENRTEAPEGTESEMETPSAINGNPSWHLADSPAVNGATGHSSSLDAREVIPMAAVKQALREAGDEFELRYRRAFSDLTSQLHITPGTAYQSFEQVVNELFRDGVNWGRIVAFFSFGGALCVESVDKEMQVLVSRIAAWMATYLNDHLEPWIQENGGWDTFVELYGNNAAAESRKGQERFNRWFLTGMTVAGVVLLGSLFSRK
The species entered for experiment [2] is Homo sapiens. Description: Selectivity index, ratio of Ki for inhibition of FITC-labelled BAK BH3 peptide to 6His-MBP tagged recombinant human MCL-1 (172 to 327 residues) expressed in Escherichia coli assessed as inhibition constant to Ki for binding affinity to BCL-xL (unknown origin) assessed as inhibition constant.
In experiment [3] the target is T1, Induced myeloid leukemia cell differentiation protein Mcl-1. Description: Binding affinity to MCL-1 (unknown origin) assessed as inhibition constant.
Experiment [4] is filed under the species Homo sapiens. Put plainly: Selectivity index, ratio of Ki for inhibition of FITC-labelled BAK BH3 peptide to MCL-1 (172 to 327 residues) (unknown origin) assessed as inhibition constant to Ki for binding affinity to BCL-xL (unknown origin) assessed as inhibition constant.

Broadly, the Ki is a measure of affinity in units of concentration, obtained from inhibition or displacement. On to `Cc1cc(Oc2ccc(S(=O)(=O)N(c3ccc(C(=O)O)c(O)c3)C3CCCC3)cc2)cc(C)c1Cl`, for which the values for the inhibitory constant (Ki) (in experiment [1]; on Bcl-2-like protein 1) were 1.76 µM and 1.91 µM, respectively. Moreover, the Ratio Ki in the experiment filed under Homo sapiens [2] is 1.08.
As to `Cc1cc(Oc2ccc(S(=O)(=O)N(CC(C)C)c3ccc(C(=O)O)c(O)c3)cc2)cc(C)c1Cl`, the inhibition constant Ki in experiment [1] is 0.778 µM; on Bcl-2-like protein 1, 1.63 µM. The Ratio Ki in the experiment filed under Homo sapiens [2] was 2.09.
As to `Cc1cc(Oc2ccc(S(=O)(=O)N3CCCc4cc(C(=O)O)ccc43)cc2)cc(C)c1Cl`, the inhibition constant (Ki) was 3.56 µM on Bcl-2-like protein 1 and 2.73 µM in experiment [3].
As to `Cc1cc(Oc2ccc(S(=O)(=O)N(Cc3ccccc3)c3ccc(C(=O)O)c(O)c3)cc2)cc(C)c1Cl`, in the experiment filed under Homo sapiens [2], the Ratio Ki came to 2.65.
The same measure, in the same setting: the figure for `CC(C)CN(c1ccc(O)c(C(=O)O)c1)S(=O)(=O)c1ccc2ccccc2c1` is 5.94.
Consider `CC(C)CN(c1ccc(O)c(C(=O)O)c1)S(=O)(=O)c1ccccc1`, for which the Ki at Bcl-2-like protein 1 stood at 49.3 µM. The Ratio Ki in the experiment filed under Homo sapiens [2] amounted to 1.06.
For the molecule `CC(C)CN(c1ccc(C(=O)O)c(O)c1)S(=O)(=O)c1ccc2ccccc2c1`, the Ratio Ki in the experiment filed under Homo sapiens [2] came out at 3.12.
Still for that read-out and setting: then `CC(C)CN(c1ccc(C(=O)O)c(O)c1)S(=O)(=O)c1ccc(-c2ccccc2)cc1`, with 2.63.
`CC(C)CN(c1ccc(C(=O)O)c(O)c1)S(=O)(=O)c1ccccc1`: in the experiment filed under Homo sapiens [2], the Ratio Ki was found to be 0.8.
Still for that read-out and setting: then `CC(C)CN(c1ccc(O)c(C(=O)O)c1)S(=O)(=O)c1ccc(-c2ccccc2)cc1`, with 1.59; and `CC(C)CN(c1ccc(C(=O)O)c(O)c1)S(=O)(=O)c1ccc(Oc2ccccc2)cc1`, with 3.12.
Turning to `Cc1cc(Oc2ccc(S(=O)(=O)N3CC(C(=O)O)Cc4ccccc43)cc2)cc(C)c1Cl` (racemic), at Bcl-2-like protein 1, the inhibition constant Ki is 5.01 µM. Further, the Ratio Ki in the experiment listed under Homo sapiens [4] was found to be 42.
As to `Cc1cc(Oc2ccc(S(=O)(=O)N(CC(C)C)c3ccc(O)c(C(=O)O)c3)cc2)cc(C)c1Cl`, the Ratio Ki in the experiment filed under Homo sapiens [2] turned out to be 4.96.
